Experiments:
[1] = tested on: Influenza A virus; test: Antiviral activity against amantadine-resistant Influenza A virus A/WSN/33(H1N1) expressing M2 S31N mutant ion channel infected in MDCK cells assessed as protection against virus induced cytopathic effect after 48 hrs by microscopic analysis; format: functional, organism-based, A/WSN/1933(H1N1)
Method in brief: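 MDCK cells were grown 24 h to a confluent monolayer and rinsed twice. They were infected with 100 TCID50 virus for 2 h at 37 °C in 5% CO2, and the inoculum was removed. Serial two-fold compound dilutions in DMEM with 1.5 µg/mL trypsin were added for 48 h at 34 °C in 5% CO2. CPE percentage was scored microscopically. IC50 came from non-linear regression, as the mean of 2–3 determinations.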

[2] = tested on: Matrix protein 2 (Influenza A virus (A/Udorn/307/1972(H3N2))), P0DOF8 [S31N]; test: Inhibition of Influenza A virus M2 S31N mutant ion channel expressed in Xenopus oocytes at 100 uM after 2 mins by two-electrode voltage clamp assay; format: cell-based
Method in brief: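 A/M2 channel (S31N for line 7, wild type for line 9) was expressed in Xenopus oocytes and recorded by two-electrode voltage clamp. Compound was applied at 100 µM, and the percentage inhibition of channel current was taken after 2 min. Values are mean ± SD.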

[3] = tested on: Influenza A virus; test: Antiviral activity against amantadine-resistant Influenza A virus A/WSN/33(H1N1) expressing M2 S31N mutant ion channel infected in MDCK cells assessed as cell viability after 48 hrs by MTT assay; format: functional, organism-based, A/WSN/1933(H1N1)
Method in brief: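 Infected MDCK cells were given compound for 48 h, and the CPE-based result was confirmed by MTT viability. MTT was added from a 5 mg/mL stock for 4 h at 37 °C, stopped with DMSO, and read as absorbance at 490 nm. The 50% effective concentration was calculated by the Reed–Muench method, as the mean of 2–3 determinations.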

[4] = tested on: Matrix protein 2 (Influenza A virus (A/Udorn/307/1972(H3N2))), P0DOF8 [S31N]; test: Inhibition of Influenza A virus M2 S31N mutant ion channel expressed in 293Trex cells at 100 uM after 2 mins by patch clamp assay; format: cell-based

| SMILES | IC50 ([1]; read-out: IC50) | IC50 [3] | IC50 [1] | further results |
| --- | --- | --- | --- | --- |
| CCc1ncc(CN[C@@H]2C[C@@H]3C[C@H]([C@H]2C)C3(C)C)[nH]1 | 9.5 µM |  |  |  |
| NC12CC3CC(CC(C3)C1)C2 [AMANTADINE] | 337 µM |  |  | inhibition [2]: 24.3% |
| CCCc1nc[nH]c1CN[C@@H]1C[C@@H]2C[C@H]([C@H]1C)C2(C)C | 3.4 µM | 7.3 µM |  | inhibition [2]: 3.47% |
| C[C@@H]1[C@H]2C[C@@H](C[C@H]1NCc1[nH]cnc1C(C)(C)C)C2(C)C |  |  | Not Active |  |
| Cc1nc(C2CC2)[nH]c1CN[C@@H]1C[C@@H]2C[C@H]([C@H]1C)C2(C)C | 9.4 µM | 21.4 µM |  |  |
| C[C@@H]1[C@H]2C[C@@H](C[C@H]1NCc1cnc(C3CC3)[nH]1)C2(C)C | 29.4 µM |  |  |  |
| Cc1ncc(CN[C@@H]2C[C@@H]3C[C@H]([C@H]2C)C3(C)C)[nH]1 |  |  | Not Active |  |
| CCCc1nc(C(C)C)[nH]c1CN[C@@H]1C[C@@H]2C[C@H]([C@H]1C)C2(C)C | 8.8 µM | 11.3 µM |  |  |
| C[C@@H]1[C@H]2C[C@@H](C[C@H]1NCc1[nH]cnc1-c1ccccc1)C2(C)C |  |  | Not Active |  |
| CC(C)Cc1ncc(CN[C@@H]2C[C@@H]3C[C@H]([C@H]2C)C3(C)C)[nH]1 | 8.9 µM | 18.6 µM |  |  |
| C[C@@H]1[C@H]2C[C@@H](C[C@H]1NCc1cnc(-c3ccccc3)[nH]1)C2(C)C | 9 µM | 11 µM |  |  |
| C[C@@H]1[C@H]2C[C@@H](C[C@H]1NCc1cnc(C3CCCC3)[nH]1)C2(C)C |  |  | Not Active |  |
| CCCc1nc(-c2ccccc2)[nH]c1CN[C@@H]1C[C@@H]2C[C@H]([C@H]1C)C2(C)C | 12.3 µM | 16.1 µM |  |  |
| Cc1nc(C(C)C)[nH]c1CN[C@@H]1C[C@@H]2C[C@H]([C@H]1C)C2(C)C |  |  | Not Active |  |
| C[C@@H]1[C@H]2C[C@@H](C[C@H]1NCc1cnc(-c3cccs3)[nH]1)C2(C)C |  |  | Not Active |  |
| C[C@@H]1[C@H]2C[C@@H](C[C@H]1NCc1cnc(C(C)(C)C)[nH]1)C2(C)C | 9.7 µM | 11.6 µM |  |  |
| CCCc1nc(C2CC2)[nH]c1CN[C@@H]1C[C@@H]2C[C@H]([C@H]1C)C2(C)C | 7.3 µM | 9.7 µM |  |  |
| C[C@@H]1[C@H]2C[C@@H](C[C@H]1NCc1[nH]cnc1C1CC1)C2(C)C |  |  | Not Active |  |
| CCc1nc[nH]c1CN[C@@H]1C[C@@H]2C[C@H]([C@H]1C)C2(C)C |  |  | Not Active |  |
| CCCCc1ncc(CN[C@@H]2C[C@@H]3C[C@H]([C@H]2C)C3(C)C)[nH]1 |  |  | Not Active |  |
| Cc1nc[nH]c1CN[C@@H]1C[C@@H]2C[C@H]([C@H]1C)C2(C)C | 95.5 µM |  |  | inhibition [4]: 27% |
| C[C@@H]1[C@H]2C[C@@H](C[C@H]1NCc1cnc(C3CCCCC3)[nH]1)C2(C)C |  |  | Not Active |  |
| CC(C)c1ncc(CN[C@@H]2C[C@@H]3C[C@H]([C@H]2C)C3(C)C)[nH]1 |  |  | Not Active |  |
| CCc1nc(C)c(CN[C@@H]2C[C@@H]3C[C@H]([C@H]2C)C3(C)C)[nH]1 |  |  | Not Active | inhibition [2]: 1.73% |
| C[C@@H]1[C@H]2C[C@@H](C[C@H]1NCc1cncn1C)C2(C)C |  |  | Not Active |  |
